Experiment [1] relates to MT4. Nature of the experiment: In vitro inhibitory activity for cytopathicities induced by HIV-1III B against MT-4 cells. It counts as functional, cell-based. The conditions noted are these: Homo sapiens. Put shortly:
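Exponentially growing MT-4 cells were pelleted (140g, 5 min), infected in a small volume of RPMI-1640 with 100 TCID50 HIV-1 IIIB for 1 h, washed, and plated at 2.5 × 10⁴ cells/well with serial oligonucleotide dilutions. Viability was read by MTT at day 6. IC50 was taken from dose-response curves, as the mean of duplicate or quadruplicate ± SD.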
In general terms: Protection from cytopathic effect is a common read-out in antiviral testing.

For experiment [2], the system named is MT4. Nature of the experiment: Cytotoxicity was measured against MT-4 cells using MTT assay. Conditions: Homo sapiens. Format: functional.

Regarding `Cc1cn([C@H]2C[C@H](OP(=O)(O)OC[C@H]3O[C@@H](n4cnc5c(=O)[nH]c(N)nc54)C[C@@H]3OP(=O)(O)OC[C@H]3O[C@@H](n4cnc5c(=O)[nH]c(N)nc54)C[C@@H]3OP(=O)(O)OC[C@H]3O[C@@H](n4cnc5c(=O)[nH]c(N)nc54)CC3OP(=O)(O)OC[C@H]3O[C@@H](n4cnc5c(N)ncnc54)C[C@@H]3OP(=O)(O)OC[C@H]3O[C@@H](n4cnc5c(=O)[nH]c(N)nc54)C[C@@H]3O[Si](c3ccccc3)(c3ccccc3)C(C)(C)C)[C@@H](CO[Si](c3ccccc3)(c3ccccc3)C(C)(C)C)O2)c(=O)[nH]c1=O` (stereo partly specified), the IC50 (commonly the concentration at which inhibition is half-maximal) with MT4 [1] is 6 µM. The CC50 (usually the concentration that lowers cell viability or growth by half) in the experiment with MT4 [2] was above 40 µM.
Taken in the same sequence, the figures for `Cc1cn([C@H]2C[C@H](OP(=O)(O)OC[C@H]3O[C@@H](n4cc(C)c(=O)[nH]c4=O)C[C@@H]3OP(=O)(O)OC[C@H]3O[C@@H](n4cc(C)c(=O)[nH]c4=O)C[C@@H]3OP(=O)(O)OC[C@H]3O[C@@H](n4cc(C)c(=O)[nH]c4=O)C[C@@H]3OP(=O)(O)OC[C@H]3O[C@@H](n4cc(C)c(=O)[nH]c4=O)C[C@@H]3OP(=O)(O)OC[C@H]3O[C@@H](n4cc(C)c(=O)[nH]c4=O)C[C@@H]3O)[C@@H](COCc3ccc(OCc4ccccc4)c(OCc4ccccc4)c3)O2)c(=O)[nH]c1=O` were above 24 µM and above 24 µM.
The corresponding values for `Cc1cn([C@H]2C[C@H](OP(=O)(O)OC[C@H]3O[C@@H](n4cnc5c(O)nc(N)nc54)C[C@@H]3O)[C@@H](COCc3ccc(OCc4ccccc4)c(OCc4ccccc4)c3)O2)c(=O)[nH]c1=O` are above 100 µM and above 100 µM.
`Cc1cn([C@H]2C[C@H](OP(=O)(O)OC[C@H]3O[C@@H](n4cnc5c(O)nc(N)nc54)C[C@@H]3OP(=O)(O)OC[C@H]3O[C@@H](n4cnc5c(O)nc(N)nc54)C[C@@H]3O)[C@@H](COCc3ccc(OCc4ccccc4)c(OCc4ccccc4)c3)O2)c(=O)[nH]c1=O`: in the experiment on MT4 [1], the IC50 is above 70 µM. Moreover, the CC50 in the experiment with MT4 [2] was above 70 µM.
In turn, `Cc1cn([C@H]2C[C@H](OP(=O)(O)OC[C@H]3O[C@@H](n4cnc5c(=O)[nH]c(N)nc54)C[C@@H]3OP(=O)(O)OC[C@H]3O[C@@H](n4cnc5c(=O)[nH]c(N)nc54)C[C@@H]3OP(=O)(O)OC[C@H]3O[C@@H](n4cnc5c(=O)[nH]c(N)nc54)C[C@@H]3OP(=O)(O)OC[C@H]3O[C@@H](n4cnc5c(N)ncnc54)C[C@@H]3OP(=O)(O)OC[C@H]3O[C@@H](n4cnc5c(=O)[nH]c(N)nc54)C[C@@H]3O)[C@@H](COCc3ccc4ccccc4c3)O2)c(=O)[nH]c1=O` registered an IC50 in the experiment with MT4 [1] of 2 µM. Also, the CC50 with MT4 [2] is above 40 µM.
Taken in the same sequence, the figures for `Cc1cn([C@H]2C[C@H](OP(=O)(O)OC[C@H]3O[C@@H](n4cnc5c(=O)[nH]c(N)nc54)C[C@@H]3OP(=O)(O)OC[C@H]3O[C@@H](n4cnc5c(=O)[nH]c(N)nc54)C[C@@H]3OP(=O)(O)OC[C@H]3O[C@@H](n4cnc5c(=O)[nH]c(N)nc54)C[C@@H]3OP(=O)(O)OC[C@H]3O[C@@H](n4cnc5c(N)ncnc54)C[C@@H]3OP(=O)(O)OC[C@H]3O[C@@H](n4cnc5c(=O)[nH]c(N)nc54)C[C@@H]3O)[C@@H](CO)O2)c(=O)[nH]c1=O` were above 40 µM and above 40 µM.
The corresponding values for `Cc1cn([C@H]2C[C@H](OP(=O)(O)OC[C@H]3O[C@@H](n4cnc5c(=O)[nH]c(N)nc54)C[C@@H]3OP(=O)(O)OC[C@H]3O[C@@H](n4cnc5c(=O)[nH]c(N)nc54)C[C@@H]3OP(=O)(O)OC[C@H]3O[C@@H](n4cnc5c(=O)[nH]c(N)nc54)C[C@@H]3OP(=O)(O)OC[C@H]3O[C@@H](n4cnc5c(N)ncnc54)C[C@@H]3OP(=O)(O)OC[C@H]3O[C@@H](n4cnc5c(=O)[nH]c(N)nc54)C[C@@H]3O)[C@@H](COC3(c4ccccc4)c4ccccc4Oc4ccccc43)O2)c(=O)[nH]c1=O` are 0.95 µM and above 40 µM.
In the case of `Cc1cn([C@H]2C[C@H](OP(=O)(O)OC[C@H]3O[C@@H](n4cnc5c(=O)[nH]c(N)nc54)C[C@@H]3OP(=O)(O)OC[C@H]3O[C@@H](n4cc(C)c(=O)[nH]c4=O)C[C@@H]3OP(=O)(O)OC[C@H]3O[C@@H](n4cnc5c(=O)[nH]c(N)nc54)C[C@@H]3OP(=O)(O)OC[C@H]3O[C@@H](n4cnc5c(N)ncnc54)C[C@@H]3OP(=O)(O)OC[C@H]3O[C@@H](n4cnc5c(=O)[nH]c(N)nc54)C[C@@H]3O)[C@@H](COCc3ccc(OCc4ccccc4)c(OCc4ccccc4)c3)O2)c(=O)[nH]c1=O`, the IC50 with MT4 [1] was above 24 µM. The compound also came in with a CC50 in the experiment on MT4 [2] above 24 µM.
As for `Cc1cn([C@H]2C[C@H](OP(=O)(O)OC[C@H]3O[C@@H](n4cnc5c(=O)[nH]c(N)nc54)C[C@@H]3OP(=O)(O)OC[C@H]3O[C@@H](n4cnc5c(=O)[nH]c(N)nc54)C[C@@H]3OP(=O)(O)OC[C@H]3O[C@@H](n4cnc5c(=O)[nH]c(N)nc54)C[C@@H]3OP(=O)(O)OC[C@H]3O[C@@H](n4cnc5c(N)ncnc54)C[C@@H]3OP(=O)(O)OC[C@H]3O[C@@H](n4cnc5c(=O)[nH]c(N)nc54)C[C@@H]3O)[C@@H](COCc3ccc(OCc4ccccc4)cc3)O2)c(=O)[nH]c1=O`, half-maximal inhibition in the experiment on MT4 [1] (IC50) required 1.9 µM. In addition, the CC50 in the experiment with MT4 [2] was above 40 µM.
Taken in the same sequence, the figures for `Cc1cn([C@H]2C[C@H](OP(=O)(O)OC[C@H]3O[C@@H](n4cnc5c(=O)[nH]c(N)nc54)C[C@@H]3OP(=O)(O)OC[C@H]3O[C@@H](n4cnc5c(=O)[nH]c(N)nc54)C[C@@H]3OP(=O)(O)OC[C@H]3O[C@@H](n4cnc5c(=O)[nH]c(N)nc54)C[C@@H]3OP(=O)(O)OC[C@H]3O[C@@H](n4cnc5c(N)ncnc54)C[C@@H]3OP(=O)(O)OC[C@H]3O[C@@H](n4cnc5c(=O)[nH]c(N)nc54)C[C@@H]3O[Si](c3ccccc3)(c3ccccc3)C(C)(C)C)[C@@H](CO)O2)c(=O)[nH]c1=O` were above 40 µM and 7.7 µM.
`Cc1cn([C@H]2C[C@H](OP(=O)(O)OC[C@H]3O[C@@H](n4cc(C)c(=O)[nH]c4=O)C[C@@H]3OP(=O)(O)OC[C@H]3O[C@@H](n4cnc5c(O)nc(N)nc54)C[C@@H]3OP(=O)(O)OC[C@H]3O[C@@H](n4cnc5c(O)nc(N)nc54)C[C@@H]3OP(=O)(O)OC[C@H]3O[C@@H](n4cnc5c(O)nc(N)nc54)C[C@@H]3O)[C@@H](COCc3ccc(OCc4ccccc4)c(OCc4ccccc4)c3)O2)c(=O)[nH]c1=O` showed an IC50 in the experiment with MT4 [1] above 40 µM. The same compound returned a CC50 in the experiment with MT4 [2] of 40 µM.
Taken in the same sequence, the figures for `Cc1cn([C@H]2C[C@H](OP(=O)(O)OC[C@H]3O[C@@H](n4cnc5c(=O)[nH]c(N)nc54)C[C@@H]3OP(=O)(O)OC[C@H]3O[C@@H](n4cnc5c(=O)[nH]c(N)nc54)C[C@@H]3OP(=O)(O)OC[C@H]3O[C@@H](n4cnc5c(=O)[nH]c(N)nc54)C[C@@H]3OP(=O)(O)OC[C@H]3O[C@@H](n4cnc5c(=O)[nH]c(N)nc54)C[C@@H]3O)[C@@H](COCc3ccc(OCc4ccccc4)c(OCc4ccccc4)c3)O2)c(=O)[nH]c1=O` were 0.66 µM and above 40 µM.
In the experiment on MT4 [1], `Cc1cn([C@H]2C[C@H](OP(=O)(O)OC[C@H]3O[C@@H](n4cnc5c(O)nc(N)nc54)C[C@@H]3OP(=O)(O)OC[C@H]3O[C@@H](n4cnc5c(O)nc(N)nc54)C[C@@H]3OP(=O)(O)OC[C@H]3O[C@@H](n4cnc5c(O)nc(N)nc54)C[C@@H]3OP(=O)(O)OC[C@H]3O[C@@H](n4cnc5c(N)ncnc54)C[C@@H]3O)[C@@H](COCc3ccc(OCc4ccccc4)c(OCc4ccccc4)c3)O2)c(=O)[nH]c1=O` displayed an IC50 of 1.9 µM. Also, the CC50 with MT4 [2] is above 40 µM.
The corresponding values for `Cc1cn([C@H]2C[C@H](OP(=O)(O)OC[C@H]3O[C@@H](n4cnc5c(=O)[nH]c(N)nc54)C[C@@H]3OP(=O)(O)OC[C@H]3O[C@@H](n4cnc5c(=O)[nH]c(N)nc54)C[C@@H]3OP(=O)(O)OC[C@H]3O[C@@H](n4cnc5c(=O)[nH]c(N)nc54)C[C@@H]3OP(=O)(O)OC[C@H]3O[C@@H](n4cnc5c(N)ncnc54)C[C@@H]3OP(=O)(O)OC[C@H]3O[C@@H](n4cnc5c(=O)[nH]c(N)nc54)C[C@@H]3O)[C@@H](CO[Si](c3ccccc3)(c3ccccc3)C(C)(C)C)O2)c(=O)[nH]c1=O` are 0.88 µM and above 40 µM.
The corresponding values for `Cc1cn([C@H]2C[C@H](OP(=O)(O)OC[C@H]3O[C@@H](n4cnc5c(=O)[nH]c(N)nc54)C[C@@H]3OP(=O)(O)OC[C@H]3O[C@@H](n4cnc5c(=O)[nH]c(N)nc54)C[C@@H]3OP(=O)(O)OC[C@H]3O[C@@H](n4cnc5c(=O)[nH]c(N)nc54)C[C@@H]3OP(=O)(O)OC[C@H]3O[C@@H](n4cnc5c(N)ncnc54)C[C@@H]3OP(=O)(O)OC[C@H]3O[C@@H](n4cnc5c(=O)[nH]c(N)nc54)C[C@@H]3O)[C@@H](COCc3ccccc3)O2)c(=O)[nH]c1=O` are above 40 µM and above 40 µM.
Taken in the same sequence, the figures for `Cc1cn([C@H]2C[C@H](OP(=O)(O)OC[C@H]3O[C@@H](n4cc(C)c(=O)[nH]c4=O)C[C@@H]3OP(=O)(O)OC[C@H]3O[C@@H](n4cnc5c(O)nc(N)nc54)C[C@@H]3OP(=O)(O)OC[C@H]3O[C@@H](n4cnc5c(O)nc(N)nc54)C[C@@H]3O)[C@@H](COCc3ccc(OCc4ccccc4)c(OCc4ccccc4)c3)O2)c(=O)[nH]c1=O` were above 50 µM and 33 µM.
Take `Cc1cn([C@H]2C[C@H](OP(=O)(O)OC[C@H]3O[C@@H](n4cnc5c(=O)[nH]c(N)nc54)C[C@@H]3OP(=O)(O)OC[C@H]3O[C@@H](n4cnc5c(=O)[nH]c(N)nc54)C[C@@H]3OP(=O)(O)OC[C@H]3O[C@@H](n4cnc5c(=O)[nH]c(N)nc54)C[C@@H]3OP(=O)(O)OC[C@H]3O[C@@H](n4cnc5c(N)ncnc54)C[C@@H]3OP(=O)(O)OC[C@H]3O[C@@H](n4cnc5c(=O)[nH]c(N)nc54)C[C@@H]3O)[C@@H](COCc3cc(OCc4ccccc4)cc(OCc4ccccc4)c3)O2)c(=O)[nH]c1=O`: half-maximal inhibition in the experiment on MT4 [1] (IC50) required 0.49 µM. The CC50 with MT4 [2] was above 40 µM.
In the case of `Cc1cn([C@H]2C[C@H](OP(=O)(O)OC[C@H]3O[C@@H](n4cnc5c(=O)[nH]c(N)nc54)C[C@@H]3OP(=O)(O)OC[C@H]3O[C@@H](n4cnc5c(=O)[nH]c(N)nc54)C[C@@H]3OP(=O)(O)OC[C@H]3O[C@@H](n4cnc5c(=O)[nH]c(N)nc54)C[C@@H]3OP(=O)(O)OC[C@H]3O[C@@H](n4cnc5c(N)ncnc54)C[C@@H]3OP(=O)(O)OC[C@H]3O[C@@H](n4cnc5c(=O)[nH]c(N)nc54)C[C@@H]3O)[C@@H](COCc3ccccc3-c3ccccc3)O2)c(=O)[nH]c1=O`, in the experiment on MT4 [1], the IC50 amounted to 1.2 µM. The CC50 in the experiment with MT4 [2] was above 40 µM.
